# Measurements as given in ChEMBL document CHEMBL4196093, “Small-Molecule Activator of UNC-51-Like Kinase 1 (ULK1) That Induces Cytoprotective Autophagy for Parkinson's Disease Treatment” (J Med Chem, 2018).
# How the values were obtained:
# [1] = biological target: T1, Serine/threonine-protein kinase ULK1 (Homo sapiens) (UniProt O75385); assay: Induction of human recombinant N-terminal GST tagged-ULK1 (1 to 649 residues) kinase activity expressed in baculovirus infected insect Sf9 cells at 100 nM using MBP as substrate after 60 mins by ADP-glo assay relative to control
# T1 sequence (whole entry): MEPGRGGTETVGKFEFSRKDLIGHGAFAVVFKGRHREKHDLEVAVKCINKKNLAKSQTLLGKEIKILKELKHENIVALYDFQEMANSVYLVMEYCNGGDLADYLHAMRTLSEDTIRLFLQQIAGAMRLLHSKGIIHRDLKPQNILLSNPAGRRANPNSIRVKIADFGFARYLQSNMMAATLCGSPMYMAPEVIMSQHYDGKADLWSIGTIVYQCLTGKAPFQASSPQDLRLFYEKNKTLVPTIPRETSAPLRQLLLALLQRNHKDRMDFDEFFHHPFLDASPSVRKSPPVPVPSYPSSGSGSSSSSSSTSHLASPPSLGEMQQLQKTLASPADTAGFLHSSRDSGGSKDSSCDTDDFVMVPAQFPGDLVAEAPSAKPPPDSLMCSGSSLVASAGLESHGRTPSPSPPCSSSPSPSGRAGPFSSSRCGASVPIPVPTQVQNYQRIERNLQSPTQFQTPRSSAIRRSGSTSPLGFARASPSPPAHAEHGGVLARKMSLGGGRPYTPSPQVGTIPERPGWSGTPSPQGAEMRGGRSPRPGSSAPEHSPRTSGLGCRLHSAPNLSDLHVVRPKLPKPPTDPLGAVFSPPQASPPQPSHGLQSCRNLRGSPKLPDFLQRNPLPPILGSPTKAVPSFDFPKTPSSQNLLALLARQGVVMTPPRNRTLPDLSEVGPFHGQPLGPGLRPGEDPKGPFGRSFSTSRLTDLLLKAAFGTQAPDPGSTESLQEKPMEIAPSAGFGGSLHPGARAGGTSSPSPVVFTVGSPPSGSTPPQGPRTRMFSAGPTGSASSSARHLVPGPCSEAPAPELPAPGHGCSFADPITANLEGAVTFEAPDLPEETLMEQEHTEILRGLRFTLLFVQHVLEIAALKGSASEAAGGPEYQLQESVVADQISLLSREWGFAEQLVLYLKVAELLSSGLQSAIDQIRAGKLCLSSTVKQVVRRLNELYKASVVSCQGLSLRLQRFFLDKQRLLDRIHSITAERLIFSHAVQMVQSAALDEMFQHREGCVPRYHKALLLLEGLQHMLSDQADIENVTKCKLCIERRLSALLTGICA
# Method in brief: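 Recombinant human ULK1 (10 ng) with MBP (0.1 µg/µl)/10 µM ATP and compound at 100 nM in 40 mM Tris pH 7.5, 20 mM MgCl2, 50 µM DTT, 0.1 mg/ml BSA. Incubated 60 min at room temperature; ADP-Glo luminescence read. Three independent experiments, mean ± SEM.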
# [2] = biological target: T1, Serine/threonine-protein kinase ULK1 (Homo sapiens); assay: Induction of ULK1-mediated autophagy in human SH-SY5Y cells at 1 uM after 6 hrs by MDC-staining based flow cytometric analysis relative to control; format: cell-based
# Method in brief: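 Autophagy scored as percentage of MDC-positive SH-SY5Y cells by flow cytometry after 1 µM compound; mean ± SEM.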
SMILES,Activity [1],Activity [2]
COc1ccc(CCN[C@@H](C(=O)Nc2ccc(F)cc2F)c2ccccc2)cc1OC,151%,22.4%
CN1CCN(CC(OC(=O)Cc2ccccn2)c2ccccc2)CC1 (centres undefined),143%,9.99%
Cc1ccccc1NC(=O)[C@H](NCCc1ccc(O)cc1)c1ccccc1,158%,21%
Cc1ccccc1NC(=O)[C@H](NCCc1cccc2ccccc12)c1ccccc1,137%,11%
CN1CCN(CC(OC(=O)c2ccc3ncccc3c2)c2ccccc2)CC1 (centres undefined),181%,12.5%
COc1ccc(N2CCN(CC(OC(=O)c3ccc(C)cc3)c3ccccc3)CC2)cc1 (centres undefined),139%,4.51%
Cc1ccccc1NC(=O)[C@H](NC(=S)Nc1ccccc1)c1ccccc1,179%,36.2%
COc1ccc(CCNC(=S)N[C@@H](C(=O)Nc2ccccc2)c2ccccc2)cc1OC,170%,36.7%
Cc1ccccc1NC(=O)[C@H](NCCc1ccc2[nH]ccc2c1)c1ccccc1,144%,16.8%
Cc1ccccc1NC(=O)[C@H](NC(=O)Nc1cccc(Cl)c1)c1ccccc1,156%,27.4%
Cc1ccccc1NC(=O)[C@H](NCCc1cc(Cl)ccc1O)c1ccccc1,146%,15.3%
C[C@@H](NC(=O)[C@H](NC(=O)Nc1ccccc1Cl)c1ccccc1)c1ccccc1,158%,19.3%
CN(C)c1ccc(CCN[C@@H](C(=O)Nc2ccc(F)cc2F)c2ccccc2)cc1,149%,20.2%
O=C(Nc1cccc(Cl)c1)N[C@@H](C(=O)Nc1cccc(Br)c1)c1ccccc1,152%,24.1%
COc1ccc(CCNC(=O)N[C@@H](C(=O)Nc2cccc(Cl)c2)c2ccccc2)cc1OC,168%,31.1%
CN1CCN(CC(OC(=O)c2cccc(Br)c2)c2ccccc2)CC1 (centres undefined),159%,11.4%
COc1ccc(N2CCN(CC(OC(=O)c3cccc(Cl)c3)c3ccccc3)CC2)cc1 (centres undefined),163%,13.4%
COc1ccc(CCNC(=O)N[C@@H](C(=O)Nc2cccc3ccccc23)c2ccccc2)cc1OC,139%,20.9%
O=C(Nc1ccc(F)cc1F)[C@H](NCCc1ccc(O)cc1)c1ccccc1,198%,32.1%

SMILES,Activity [1],Activity [2]
Cc1ccc(NC(=O)N[C@@H](C(=O)N[C@H](C)c2ccccc2)c2ccccc2)cc1,148%,16.6%
O=C(Nc1ccc(F)cc1F)[C@H](NCCc1ccc(Cl)c(Cl)c1)c1ccccc1,174%,31.4%
COc1ccc(N2CCN(CC(OC(=O)c3ccc(Cl)cc3Cl)c3ccccc3)CC2)cc1 (centres undefined),150%,11.8%
COc1ccc(NC(=O)N[C@@H](C(=O)Nc2ccccc2C)c2ccccc2)cc1,158%,30.4%
COc1ccc(NC(=O)N[C@@H](C(=O)N[C@H](C)c2ccccc2)c2ccccc2)cc1,145%,19.2%
Cc1ccccc1NC(=O)[C@H](NCCc1ccc(Cl)c(Cl)c1)c1ccccc1,153%,20.3%
O=C(Nc1ccccc1Cl)N[C@@H](C(=O)Nc1cc(F)ccc1F)c1ccccc1,144%,19.6%
O=C(Nc1cccc(Br)c1)[C@H](NC(=S)Nc1ccccc1)c1ccccc1,176%,32.9%
CN1CCN(CC(OC(=O)c2ccccc2F)c2ccccc2)CC1 (centres undefined),149%,6.56%
Cc1ccc(NC(=O)N[C@@H](C(=O)Nc2cc(F)ccc2F)c2ccccc2)cc1,153%,24%
COc1ccc(N2CCN(CC(OC(=O)c3ccc(-c4ccccc4)cc3)c3ccccc3)CC2)cc1 (centres undefined),147%,9.2%
Cc1ccccc1NC(=O)[C@H](NC(=O)Nc1cccc2ccccc12)c1ccccc1,146%,24.4%
Cc1ccccc1NC(=O)[C@H](NC(=O)Nc1ccccc1Cl)c1ccccc1,30.4%,36.8%
C[C@@H](NC(=O)[C@H](NC(=S)Nc1ccccc1)c1ccccc1)c1ccccc1,169%,32.2%
O=C(Nc1ccc(F)cc1F)[C@H](NCCc1ccc(Br)cc1)c1ccccc1,171%,28.2%
Cc1ccccc1NC(=O)[C@H](NC(=O)Nc1ccc(C(F)(F)F)cc1)c1ccccc1,183%,38.4%
O=C(Nc1ccc(C(F)(F)F)cc1)N[C@@H](C(=O)Nc1cccc(Br)c1)c1ccccc1,179%,33.6%
O=C(Nc1ccc(F)cc1F)[C@H](NCCc1cccc2ccccc12)c1ccccc1,168%,26.2%

# Next, values leading:
Activity [1],Activity [2],SMILES
147%,25.4%,Cc1ccc(NC(=O)N[C@@H](C(=O)Nc2cccc(Br)c2)c2ccccc2)cc1
149%,24.2%,Cc1ccccc1NC(=O)[C@H](NC(=O)Nc1c(C)cccc1C)c1ccccc1
163%,33.5%,COc1ccc(CCNC(=O)N[C@@H](C(=O)Nc2ccc(C(F)(F)F)cc2)c2ccccc2)cc1OC
217%,39.6%,O=C(Nc1cccc(Br)c1)[C@H](NC(=S)Nc1cc(C(F)(F)F)cc(C(F)(F)F)c1)c1ccccc1
139%,13.8%,Cc1ccc(CCN[C@@H](C(=O)Nc2ccccc2C)c2ccccc2)cc1
184%,39%,COc1ccc(CCNC(=S)N[C@@H](C(=O)Nc2cc(C(F)(F)F)cc(C(F)(F)F)c2)c2ccccc2)cc1OC
174%,34.9%,Cc1ccc(NC(=O)N[C@@H](C(=O)Nc2ccccc2C)c2ccccc2)cc1
151%,10%,CN1CCN(CC(OC(=O)c2ccccc2C(F)(F)F)c2ccccc2)CC1 (centres undefined)
197%,39.4%,O=C(Nc1cc(F)ccc1F)[C@H](NC(=S)Nc1ccccc1)c1ccccc1
169%,22.7%,C[C@@H](NC(=O)[C@H](NC(=O)Nc1cccc(Cl)c1)c1ccccc1)c1ccccc1
152%,27.9%,COc1ccc(CCNC(=O)N[C@@H](C(=O)Nc2ccccc2Cl)c2ccccc2)cc1OC
144%,23.2%,COc1ccc(CCNC(=O)N[C@@H](C(=O)Nc2c(C)cccc2C)c2ccccc2)cc1OC
159%,24.7%,O=C(Nc1cccc(Cl)c1)N[C@@H](C(=O)Nc1cc(F)ccc1F)c1ccccc1
155%,27.1%,Cc1cccc(C)c1NC(=O)N[C@@H](C(=O)Nc1cccc(Br)c1)c1ccccc1
149%,19.6%,C[C@@H](NC(=O)[C@H](NC(=O)Nc1cccc2ccccc12)c1ccccc1)c1ccccc1
143%,13.5%,Cc1ccccc1NC(=O)[C@H](NCCc1ccc(N(C)C)cc1)c1ccccc1
151%,22.3%,O=C(Nc1cccc2ccccc12)N[C@@H](C(=O)Nc1cc(F)ccc1F)c1ccccc1
168%,11.1%,COc1ccc(N2CCN(CC(OC(=O)c3ccc(F)cc3)c3ccccc3)CC2)cc1 (centres undefined)
227%,43.6%,O=C(Nc1ccc(C(F)(F)F)cc1)N[C@@H](C(=O)Nc1cc(F)ccc1F)c1ccccc1
171%,14.2%,COc1ccc(N2CCN(CC(OC(=O)c3ccc(C(F)(F)F)cc3)c3ccccc3)CC2)cc1 (centres undefined)
161%,23.4%,O=C(Nc1ccc(F)cc1F)[C@H](NCCc1cccc(F)c1)c1ccccc1
142%,16.6%,Cc1ccccc1NC(=O)[C@H](NCCc1ccc([N+](=O)[O-])cc1)c1ccccc1
141%,8.56%,COc1ccc(N2CCN(CC(OC(=O)c3cccc(C)c3)c3ccccc3)CC2)cc1 (centres undefined)
147%,18.1%,COc1ccc(CCN[C@@H](C(=O)Nc2ccccc2C)c2ccccc2)cc1OC
162%,11.6%,COc1ccc(N2CCN(CC(OC(=O)c3cccc(C(F)(F)F)c3)c3ccccc3)CC2)cc1 (centres undefined)
